Kir21 inh = inhibitors of mouse Kir2.1 inward-rectifier potassium channel; Inward rectifier potassium channel 2 (Mus musculus), P35561; HEK293-Kir2.1, FluxOR thallium flux fluorescence; hits give low values; B-score at 10 µM; 310,000 tested, 0.85% active; AID 1672, 2009;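 active = fluorescence ratio B-score at or below minus 3 SD of library scores, with starting-brightness B-score within 2 SD, cut at about -4.2 in these data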;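 also: channel flux triggered by added potassium and thallium sulfate stimulus; B-score of peak minus minimum fluorescence over baseline after thallium stimulus; more negative B-score means stronger Kir2.1 block with less thallium influx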
KCNQ1 block = inhibitors of human KCNQ1 channel, primary screen, cell-based, thallium flux, high-throughput; Potassium voltage-gated channel subfamily KQT member 1 (Homo sapiens), P51787; CHO-K1 KCNQ1, FluxOR thallium flux fluorescence; hits give high values; B-score at 10 µM; 310,000 tested, 1.3% active; AID 2642, 2010;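 active = compounds whose thallium flux B-score, printed positive for inhibition, exceeds three library SD while starting fluorescence stays within three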;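 also: channel opened by potassium depolarization with thallium stimulus after 20 min compound exposure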
hERG protect = hERG rescue from dofetilide block, primary screen, cell-based, CHO-hERG, FluxOR thallium flux, dofetilide IC70; activation (rescue from dofetilide block), less the hit threshold, % at 10 µM; Voltage-gated inwardly rectifying potassium channel KCNH2 (Homo sapiens), Q12809; dofetilide IC70 present; 310,000 tested, 0.51% active;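 active = activation above the mean of controls blocked by dofetilide plus 5 SD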;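 also: thallium influx through hERG after potassium depolarization seen as dye fluorescence rise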
KCNQ1 pot = potentiators or activators of KCNQ1 channel, primary screen, cell-based, thallium flux, high-throughput; AID 2648, 2010; Potassium voltage-gated channel subfamily KQT member 1 (Homo sapiens), P51787; 310,000 tested, 0.35% active; B-score at 10 µM; CHO-K1 KCNQ1, thallium flux FluxOR fluorescence; hits give high values;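 active = fluorescence ratio B-score, a plate-corrected score, at least three library SD, with initial intensity B-score within 5 SD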
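Schedule – 37 °C overnight plating, 90-min dark dye load, 20-min compound pretreatment · System – stable KCNQ1 CHO-K1 line · Probe or stimulus – thallium- and potassium-containing depolarizing buffer · Measured by – kinetic FluxOR fluorescence, 10 s baseline plus 110 s post-stimulus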
KCNK9 inh = KCNK9 potassium channel inhibitors, primary screen, HEK293 cells, thallium flux; Potassium channel subfamily K member 9 (Homo sapiens), Q9NPC2; FluxOR thallium flux fluorescence; hits give low values; B-score at 10 µM; 310,000 tested, 1.2% active;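 active = ratio B-score over 3 SD below the library mean, with starting fluorescence within 5 SD of its mean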;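 also: negative B-score means less thallium flux so channel inhibition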
KCNK3 block = human KCNK3 channel inhibitors, primary screen, CHO cells, FluxOR thallium flux, B-score | FluxOR fluorescence; hits give low values | 340,000 tested, 0.84% active | B-score at 10 µM;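 active = B-score under library mean minus 4 SD, starting fluorescence ratio at most library mean plus 5 SD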;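 also: more negative B-score means stronger inhibition of thallium flux through KCNK3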
A number is an active result; n = inactive; x = not tested or not shown. Shown are actives, neighbours in structure and some others; about 3.7% of the full set was active somewhere.

SMILES | Kir21 inh | KCNQ1 block | hERG protect | KCNQ1 pot | KCNK9 inh | KCNK3 block
Cc1cc(OCc2cc(C(=O)N(C)CCCN3CCOCC3)no2)cc(C)c1Cl | n | n | n | n | n | n
NS(=O)(=O)c1ccc(CNC(=O)CNC(=O)c2ccc(F)cc2)cc1 | n | n | n | n | n | n
CCN(C[C@H]1N[C@@](Cc2ccccc2)(C(=O)OC)[C@H]2C(=O)N(C)C(=O)[C@@H]12)S(=O)(=O)c1ccc(-c2ccccc2)cc1 | x | x | x | x | x | n
CC(C)[C@H](NC(=O)OC(C)(C)C)c1nnc(SCC(=O)Nc2ccc(Br)cc2)o1 | n | 6 | n | n | n | n
O=C1C(=O)N(c2ccccn2)C(c2cccc(F)c2)/C1=C(/O)c1ccccc1 (stereo unspecified) | n | n | n | n | n | n
CCCCCc1ccc(-c2ccc(/C=C/C(N)=O)cc2)nc1 | n | n | n | n | n | n
CCCCN=C(NNc1ccc(Br)cc1)C(=O)OCC | n | n | n | n | -7.6 | n
Cc1cc(C)c(S(=O)(=O)N2CCCCC2CCNC(=O)C(=O)NCCN2CCOCC2)c(C)c1 (stereo unspecified) | n | n | n | n | n | n
Cn1c(=O)c2c(ncn2CC(=O)OCc2ccccc2)n(C)c1=O | n | n | 5.3 | n | n | n
CC(C)Cn1c(=O)c(C(=O)N/N=C/c2cccc(F)c2)c(O)c2ccccc21 | n | n | n | 9 | n | n
O=C(O)C1C=Cc2ccccc2N1C(=O)c1ccccc1 (stereo unspecified) (tested in a mixture with another compound) | x | x | x | x | x | n
CC(C)CCC(CCNCc1ccccn1)c1ccc2c(c1)OCO2 (stereo unspecified) | -7.2 | n | n | n | n | n
N#C/C(=N\Nc1cccc(F)c1)C(=O)C1CC1 | n | 6 | n | n | n | n
O=c1cc(-c2ccccc2Cl)oc2c([N+](=O)[O-])c(O)cc(O)c12 | n | 8 | n | n | n | n
COCCCNC(=O)Cc1ccc(S(=O)(=O)N2CCOCC2)s1 | x | x | x | x | x | n
CC1CCCN(c2nc3ccccc3nc2C(C#N)S(=O)(=O)c2cccs2)C1 (stereo unspecified) | n | n | n | n | n | n
COc1ccccc1C(=O)Nc1ccc(C(=O)Nc2ccccc2C(=O)O)cc1 | n | n | n | n | n | n
COc1cc(/C=N/NC(=O)Cn2nc([N+](=O)[O-])cc2C)cc(Br)c1OCc1ccccc1 | n | n | n | n | n | -9.87
CCOc1ccc(S(=O)(=O)Nc2ccc(C(=O)N3CCCC3)cc2)cc1C(N)=O | n | n | n | n | n | n
O=[N+]([O-])c1ccccc1Nc1c2ccccc2nc2ccccc12 | n | n | n | n | n | n
COc1ccc(OC)c(-c2csc(NC(=O)Cc3cc(OC)c(OC)c(OC)c3)n2)c1 | n | n | n | n | n | n
CCC(CC)C(=O)Nc1nnc(S(=O)(=O)N2CCCc3ccccc32)s1 | n | n | n | n | n | n
CCCOC(=O)c1cc(NC(=O)/C=C/c2ccccc2)ccc1O | n | n | n | n | -9.4 | x
Cc1cccc(NC(=S)NNC(=O)Cc2ccccc2)c1 | n | n | n | n | n | n
O=C1/C(=C\c2ccccc2)SC(=S)N1CCC(=O)N1CCCCC1CCO (stereo unspecified) | n | n | n | n | n | n
SMILES | Kir21 inh | KCNQ1 block | hERG protect | KCNQ1 pot | KCNK9 inh | KCNK3 block
CCSc1nnc(-c2ccc(Cl)cc2)c2ccccc12 | n | n | n | n | n | n
COc1ccc(CCNc2ncnc3c2oc2ccccc23)cc1OC | n | n | n | n | n | n
CCN(CC)c1ccc(C(=C2C=CC(=[N+](CC)CC)C=C2)c2ccc(N(CC)CC)cc2)cc1 | x | x | x | x | x | -12
Cc1ccc2c(CC(=O)OC(C)C(=O)Nc3ncc(Cl)cc3Cl)coc2c1 (stereo unspecified) | -4.5 | n | n | n | n | n
Cn1c(=O)c2cc3ccccc3nc2n(C)c1=O | n | n | n | n | n | n
CSC1=C(C#N)C(CC(C)C)C(C(C)=O)=C(C)N1 (stereo unspecified) | -6.5 | n | n | n | n | n
O=C(Nc1ccc(OC(F)(F)F)cc1)c1ccc(S(=O)(=O)N2CCOCC2)o1 | n | n | n | n | n | n
O=C(NCc1cccnc1)C1CCN(S(=O)(=O)c2cc(Cl)ccc2Cl)CC1 | n | n | n | n | n | n
Cc1cnc(=O)[nH]c1SCc1ccc(C(F)(F)F)cc1 | n | n | n | n | n | n
Cc1ccc(S(=O)(=O)N(C)c2ccc(OCC(=O)Nc3nc(-c4ccccc4)cs3)cc2)cc1 | n | n | n | n | -7.2 | n
CC1CN(S(=O)(=O)c2ccc(C(=O)Nc3ccccc3F)cc2)CC(C)O1 (stereo unspecified) | x | x | x | x | x | n
CC(=O)OCC1OC(n2c(S)c(C#N)c(-c3ccccc3)c(C#N)c2=O)C(OC(C)=O)C(OC(C)=O)C1OC(C)=O (stereo unspecified) | x | x | x | x | x | n
Cc1nn(CC2CC2)c(=O)n1-c1ccc(F)cc1 | n | n | n | 10 | n | n
Nc1nc2c(s1)CCc1c-2cnn1-c1ccccc1 | -4.47 | n | n | n | n | n
CCOC(=O)c1ccc(/C=C2/C=C(c3ccccc3)N(c3ccc(Cl)c(C(=O)O)c3)C2=O)cc1 | n | 11 | n | n | n | n
Cc1ccc(CNC(=O)C(=O)NCC2OCCN2S(=O)(=O)c2ccc(Br)cc2)cc1 (stereo unspecified) | n | n | n | n | n | n
S=c1nc(C23CC4CC(CC(C4)C2)C3)[nH][nH]1 | n | n | n | n | n | n
CCCCc1c(O)nc(SCC(=O)N2CCCCC2)n(-c2ccccc2C)c1=O | n | n | 9.8 | n | n | n
CN(Cc1ccccc1)CC(O)COc1ccc(CNCc2cccnc2)cc1 (stereo unspecified) | n | n | n | n | n | n
COc1ccc(S(=O)(=O)NC2CC(=O)N(c3ccccc3)C2)cc1C (stereo unspecified) | n | n | n | n | n | n
Cc1oc(C)c2c(=O)ccc3c(c12)OC(N)=C(C#N)C3c1ccc(F)cc1 (stereo unspecified) | n | 8 | n | n | n | n
CCn1cc(SCC(=O)NC2CCCC2)c2ccccc21 | -4.8 | n | n | n | n | n
O=C(O)COn1c(-c2ccc(Cl)cc2)nc2ccc(Cl)cc21 | n | n | n | n | n | n
COC(=O)c1cc2sccc2n1Cc1ccc(C)cc1 | n | n | n | n | -7.96 | n
CCOc1ccc(/C=C2\SC(=O)N(CCNC(=O)C3COc4ccccc4O3)C2=O)cc1OC (stereo unspecified) | n | n | n | n | n | n
SMILES | Kir21 inh | KCNQ1 block | hERG protect | KCNQ1 pot | KCNK9 inh | KCNK3 block
COc1cccc(-n2nc(C#N)c(Cl)cc2=O)c1 | -4.62 | n | n | n | n | n
Oc1c(Br)cc(Br)cc1/C=N/n1c(-c2ccccc2)n[nH]c1=S | n | n | n | 12 | n | n
COC(=O)c1ccc(CSc2nc3ccccc3c(=O)n2CC(C)C)o1 | n | n | n | n | -7.3 | n
COc1ccc(CN(C)C(=O)c2ccc3c(=O)n4c(nc3c2)CCC4)c(OC)c1 | n | n | n | n | n | n
Cc1nn(C)cc1CN(C)Cc1c(C(=O)N(C)Cc2ccccc2)nc2ccccn12 | n | n | 6.5 | n | n | n
OC1(c2ccccc2)CCN(Cc2ccccc2)CC1 | -7.58 | n | n | n | n | n
Cc1nnc(OCc2nc3ccccc3n2C)c2ccccc12 | -4.71 | n | n | n | n | n

Screening results deposited in PubChem BioAssay by Johns Hopkins Ion Channel Center.
